Measured values reported in ChEMBL document CHEMBL3351777, “Further studies on pyrazolo[1',5':1,6]pyrimido[4,5-d]pyridazin-4(3H)-ones as potent and selective human A1 adenosine receptor antagonists” (Eur J Med Chem, 2015).
pIC50, pKi: −log10 of the molar value. Activity calls are given as the source filed them. The rule behind the calls is not given here.

What was measured:
Adenosine receptor A1 [1] = biological target: T1, Adenosine receptor A1 (Homo sapiens, UniProt P30542); assay: Displacement of [3H]DPCPX from human adenosine A1 receptor expressed in CHO cells after 120 mins; type: cell-based
T1 sequence (P30542 whole entry): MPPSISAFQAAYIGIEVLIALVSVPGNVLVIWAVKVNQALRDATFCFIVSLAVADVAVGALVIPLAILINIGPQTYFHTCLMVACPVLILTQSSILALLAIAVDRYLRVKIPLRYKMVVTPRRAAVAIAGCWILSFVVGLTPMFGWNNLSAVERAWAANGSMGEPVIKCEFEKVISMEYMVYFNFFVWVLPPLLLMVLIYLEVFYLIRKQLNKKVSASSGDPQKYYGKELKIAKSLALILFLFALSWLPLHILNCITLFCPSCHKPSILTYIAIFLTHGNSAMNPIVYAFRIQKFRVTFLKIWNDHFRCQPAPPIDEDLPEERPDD

Adenosine receptor A2a [2] = biological target: T2, Adenosine receptor A2a (Homo sapiens, UniProt P29274); assay: Displacement of [3H]NECA from human adenosine A2A receptor expressed in CHO cells at 10 uM after 120 mins; type: cell-based
T2 sequence (P29274 whole entry): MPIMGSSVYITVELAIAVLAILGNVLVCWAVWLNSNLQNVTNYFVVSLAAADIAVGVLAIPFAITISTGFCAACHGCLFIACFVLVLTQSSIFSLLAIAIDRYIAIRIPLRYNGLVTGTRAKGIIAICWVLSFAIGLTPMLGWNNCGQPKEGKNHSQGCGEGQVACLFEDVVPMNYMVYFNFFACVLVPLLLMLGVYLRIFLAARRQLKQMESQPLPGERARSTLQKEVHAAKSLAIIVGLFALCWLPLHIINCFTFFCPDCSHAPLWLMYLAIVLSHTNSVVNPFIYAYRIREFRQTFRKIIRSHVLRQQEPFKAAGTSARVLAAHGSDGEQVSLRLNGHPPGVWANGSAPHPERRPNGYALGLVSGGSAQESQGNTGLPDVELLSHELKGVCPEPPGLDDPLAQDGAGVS

[3] = biological target: T3, Adenosine receptor A3 (Homo sapiens) (UniProt P0DMS8); assay: Displacement of [125I]AB-MECA from human adenosine A3 receptor expressed in CHO cells at 10 uM after 120 mins; type: cell-based
T3 sequence (whole entry): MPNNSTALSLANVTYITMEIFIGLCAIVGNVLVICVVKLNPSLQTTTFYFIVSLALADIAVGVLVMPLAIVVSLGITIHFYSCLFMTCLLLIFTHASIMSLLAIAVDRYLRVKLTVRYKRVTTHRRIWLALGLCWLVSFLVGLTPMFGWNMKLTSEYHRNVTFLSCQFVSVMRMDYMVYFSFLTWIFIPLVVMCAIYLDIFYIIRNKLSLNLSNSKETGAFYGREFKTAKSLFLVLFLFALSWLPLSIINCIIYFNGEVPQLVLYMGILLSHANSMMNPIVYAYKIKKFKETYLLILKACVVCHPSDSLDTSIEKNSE

Mus musculus [4] = organism: Mus musculus; assay: Toxicity in Swiss albino mouse assessed as change in gross behavior by rotarod test relative to control; type: organism-based; conditions: in vivo
Summary of the method: (§1)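 Male Swiss albino mice on the rota-rod, counting falls from the rotating rod at the doses used in passive avoidance. Compared with saline- and CMC-treated mice.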

Mus musculus [5] = organism: Mus musculus; assay: Toxicity in Swiss albino mouse assessed as change in motor coordination by measuring number of falls from the rotating rod by rotarod test relative to control; type: organism-based; conditions: in vivo; summary of the method: as §1
[6] = biological target: T4, Adenosine receptor A1 (Homo sapiens) (UniProt P30542); assay: Displacement of [3H]DPCPX from human adenosine A1 receptor expressed in CHO cells at 10 uM after 120 mins; type: cell-based
T4 sequence (whole entry): T1 sequence (P30542 whole entry)

Adenosine receptor A2a [7] = biological target: T2, Adenosine receptor A2a; assay: Displacement of [3H]NECA from human adenosine A2A receptor expressed in CHO cells after 120 mins; type: cell-based
Adenosine receptor A3 = biological target: T5, Adenosine receptor A3 (Homo sapiens, UniProt P0DMS8); assay: Displacement of [125I]AB-MECA from human adenosine A3 receptor expressed in CHO cells after 120 mins; type: cell-based
T5 sequence (P0DMS8 whole entry): T3 sequence (whole entry)

[8] = biological target: T6, Adenosine receptor A2b (Homo sapiens) (UniProt P29275); assay: Antagonist activity at human recombinant adenosine A2B receptor expressed in CHO cells assessed as inhibition of NECA-induced cAMP accumulation at 10 uM after 15 mins by liquid scintillation spectrometry; type: functional, cell-based; parameters: scale not given: the % may be the effect or the level left
T6 sequence (whole entry): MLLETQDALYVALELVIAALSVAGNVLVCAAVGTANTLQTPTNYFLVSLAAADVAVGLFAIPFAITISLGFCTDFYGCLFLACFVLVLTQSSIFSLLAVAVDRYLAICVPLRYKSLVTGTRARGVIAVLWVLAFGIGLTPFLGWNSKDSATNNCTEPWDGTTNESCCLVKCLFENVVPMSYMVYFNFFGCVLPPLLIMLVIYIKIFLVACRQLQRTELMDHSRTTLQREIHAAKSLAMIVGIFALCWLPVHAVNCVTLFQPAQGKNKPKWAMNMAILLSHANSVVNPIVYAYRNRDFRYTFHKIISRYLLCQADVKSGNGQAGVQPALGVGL
Summary of the method: (§2)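 CHO cells expressing human A2B receptor, plated about 30000 per well and used after 24 h. Preincubated 15 min at 37 °C in DMEM with ADA (1 U/mL) and Ro20-1724 (20 μM). Compound at 10 μM was tested alone or with an EC50 concentration of NECA determined the same day. cAMP was measured by [3H]cAMP competition with bovine adrenal binding protein. Output is % of cAMP production versus agonist maximal effect.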

[9] = biological target: T6, Adenosine receptor A2b (Homo sapiens); assay: Agonist activity at human recombinant adenosine A2B receptor expressed in CHO cells assessed as cAMP accumulation at 10 uM after 15 mins by liquid scintillation spectrometry (reference value: 50%); type: functional, cell-based; summary of the method: as §2
Mus musculus [10] = assay: Antiamnesic activity in Swiss albino mouse CPA-induced amnesia model assessed as time taken to enter dark compartment during training session at 3 mg/kg, ip administered 30 mins prior to session by passive avoidance test (reference value: 16.6 +/- 4.1 secs); type: functional; conditions: route intraperitoneal
Mus musculus [11] = assay: Antiamnesic activity in Swiss albino mouse CPA-induced amnesia model assessed as time taken to enter dark compartment during retention session at 3 mg/kg, ip administered 30 mins prior to session by passive avoidance test (reference value: 61.2 +/- 9.0 secs); type: functional; conditions: route intraperitoneal
[12] = biological target: T4, Adenosine receptor A1 (Homo sapiens); assay: Antagonist activity at human recombinant adenosine A1 receptor expressed in CHO cells assessed as inhibition of NECA-induced cAMP accumulation at 1 nM to 10 uM after 15 mins by liquid scintillation spectrometry; type: functional, cell-based
Summary of the method: (§3)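 Human A1-transfected CHO cells, preincubated 15 min at 37 °C with ADA (1 U/mL) and Ro20-1724 (20 μM). Cells received 1 μM forskolin plus 100 nM NECA, with or without compound (1 nM–10 μM), for 15 min. Stopped with 0.4 N HCl and neutralized with KOH. cAMP was measured by [3H]cAMP (2 nM) binding-protein competition, 150 min at 0 °C, with filtration and scintillation counting. Levels are % of forskolin (100%). Mean ± SEM of ≥3 experiments in duplicate.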

Adenosine receptor A1 [13] = biological target: T1, Adenosine receptor A1; assay: Antagonist activity at human recombinant adenosine A1 receptor expressed in CHO cells assessed as inhibition of NECA-induced cAMP accumulation after 15 mins by liquid scintillation spectrometry; type: functional, cell-based; summary of the method: as §3

Compound | pKi (Adenosine receptor A1 [1]) | inhibition (Adenosine receptor A2a [2]) | inhibition [3] | Activity (Mus musculus [4]) | Activity (Mus musculus [5]) | inhibition [6] | pKi (Adenosine receptor A2a [7]) | pKi (Adenosine receptor A3) | Activity [8] | Activity [9] | Time (Mus musculus [10]) | Time (Mus musculus [11]) | Activity [12] | pIC50 (Adenosine receptor A1 [13])
S=c1c2ncn3nc(-c4ccccc4)cc3c2c(C2CCCC2)nn1Cc1ccccc1 | 7.89 | 37% | 54% | Non-toxic | Non-toxic | – | – | – | – | – | – | – | – | –
Cc1nc2c(=O)n(Cc3ccccc3)nc(-c3ccsc3)c2c2cc(-c3ccccc3)nn12 | – | 57% | 37% | Non-toxic | Non-toxic | 8% | – | – | – | – | – | – | – | –
O=c1c2ncn3nc(-c4ccccc4)cc3c2c(C2CCCC2)nn1Cc1ccccc1 | 7.49 | – | – | Non-toxic | Non-toxic | – | 7.12 | 7.19 | – | – | – | – | – | –
O=c1c2ncn3nc(-c4ccccc4)cc3c2c(-c2ccc(Cl)cc2)nn1Cc1ccccc1 | – | 56% | 31% | Non-toxic | Non-toxic | 26% | – | – | – | – | – | – | – | –
Cc1nc2c(=O)n(Cc3ccccc3)nc(C3CCCCC3)c2c2cc(-c3ccccc3)nn12 | 8.02 | 7% | 35% | Non-toxic | Non-toxic | – | – | – | 57.8% | 2.1% | – | – | – | –
CCc1nc2c(=O)n(Cc3ccccc3)nc(C3CCCC3)c2c2cc(-c3ccccc3)nn12 | 8.46 | – | 43% | Non-toxic | Non-toxic | – | 6.18 | – | – | – | – | – | – | –
CCCn1c(=O)c2[nH]c(C3CCCC3)nc2n(CCC)c1=O [1,3-DIPROPYL-8-CYCLOPENTYLXANTHINE [DPCPX]] | – | – | – | – | – | – | – | – | – | – | 0.275 min | 1.53 min | – | –
CCc1nc2c(=S)n(Cc3ccccc3)nc(C3CCCC3)c2c2cc(-c3ccccc3)nn12 | 8.33 | 35% | 24% | Non-toxic | Non-toxic | – | – | – | – | – | – | – | – | –
CCc1nc2c(=O)n(Cc3ccccc3)nc(C3CCCCC3)c2c2cc(-c3ccccc3)nn12 | 7.82 | 0% | 40% | Non-toxic | Non-toxic | – | – | – | – | – | – | – | – | –
Cc1nc2c(=S)n(Cc3ccccc3)nc(C3CCCCC3)c2c2cc(-c3ccccc3)nn12 | – | 0% | 30% | Non-toxic | Non-toxic | 33% | – | – | – | – | – | – | – | –
CCc1nc2c(=O)n(Cc3ccccc3)nc(-c3ccc(Cl)cc3)c2c2cc(-c3ccccc3)nn12 | – | 10% | 51% | Non-toxic | Non-toxic | 35% | – | – | – | – | – | – | inactive | –
O=c1c2ncn3nc(-c4ccccc4)cc3c2c(C2CCCCC2)nn1Cc1ccccc1 | 6.76 | 56% | – | Non-toxic | Non-toxic | – | – | 6.51 | – | – | – | – | – | –
CCc1nc2c(=O)n(Cc3ccccc3)nc(-c3cccs3)c2c2cc(-c3ccccc3)nn12 | – | 65% | 30% | Non-toxic | Non-toxic | 16% | – | – | – | – | – | – | inactive | –
Cc1nc2c(=O)n(Cc3ccccc3)nc(-c3cccs3)c2c2cc(-c3ccccc3)nn12 | – | – | 15% | Non-toxic | Non-toxic | 21% | 5.59 | – | – | – | – | – | – | –
O=c1c2ncn3nc(-c4ccccc4)cc3c2c(-c2cccnc2)nn1Cc1ccccc1 | – | – | 21% | Non-toxic | Non-toxic | – | – | – | – | – | – | – | – | –
CCc1nc2c(=S)n(Cc3ccccc3)nc(C3CCCCC3)c2c2cc(-c3ccccc3)nn12 | – | 0% | 42% | Non-toxic | Non-toxic | – | – | – | – | – | – | – | – | –
Cc1nc2c(=S)n(Cc3ccccc3)nc(C3CCCC3)c2c2cc(-c3ccccc3)nn12 | – | 18% | 13% | Non-toxic | Non-toxic | 51% | – | – | – | – | – | – | – | –
S=c1c2ncn3nc(-c4ccccc4)cc3c2c(C2CCCCC2)nn1Cc1ccccc1 | 8.02 | 8% | 31% | Non-toxic | Non-toxic | – | – | – | 58.9% | 4.8% | – | – | – | –
O=c1c2ncn3nc(-c4ccccc4)cc3c2c(-c2ccsc2)nn1Cc1ccccc1 | – | – | 24% | Non-toxic | Non-toxic | 26% | 7.16 | – | – | – | – | – | – | –
Cc1nc2c(=O)n(Cc3ccccc3)nc(-c3ccc(Cl)cc3)c2c2cc(-c3ccccc3)nn12 | – | 28% | 25% | Non-toxic | Non-toxic | 24% | – | – | – | – | – | – | – | –
Cc1nc2c(=O)n(Cc3ccccc3)nc(C3CCCC3)c2c2cc(-c3ccccc3)nn12 | 8.21 | 53% | 41% | Non-toxic | Non-toxic | – | – | – | – | – | – | – | – | 8.29
O=c1c2ncn3nc(-c4ccccc4)cc3c2c(-c2cccs2)nn1Cc1ccccc1 | – | – | 16% | Non-toxic | Non-toxic | 45% | 7.29 | – | – | – | – | – | – | –
CCc1nc2c(=O)n(Cc3ccccc3)nc(-c3ccsc3)c2c2cc(-c3ccccc3)nn12 | – | 41% | 36% | Non-toxic | Non-toxic | 5% | – | – | – | – | – | – | – | –
